The values that follow come from ChEMBL document CHEMBL4732164, “Structure-Based Design of Potent Selective Nanomolar Type-II Inhibitors of Glycogen Synthase Kinase-3β” (J Med Chem, 2021).

pIC50: −log10 of the molar value. Active and inactive are the calls of the source. The rule behind the calls is not given here. A value given as a limit tells only on which side of the number the result lay.

Experiment [1] concerns the target Protein kinase C gamma type (Homo sapiens) (UniProt P05129). The experiment in a line: Inhibition of PKCgamma (unknown origin) assessed as enzyme remaining activity at 5 uM relative to control.
The target in experiment [2] is Mitogen-activated protein kinase 3 (Homo sapiens) (UniProt P27361). The experiment in a line: Inhibition of ERK1 (unknown origin) assessed as enzyme remaining activity at 5 uM relative to control.
Chain of Mitogen-activated protein kinase 3 (Homo sapiens) (P27361 whole entry): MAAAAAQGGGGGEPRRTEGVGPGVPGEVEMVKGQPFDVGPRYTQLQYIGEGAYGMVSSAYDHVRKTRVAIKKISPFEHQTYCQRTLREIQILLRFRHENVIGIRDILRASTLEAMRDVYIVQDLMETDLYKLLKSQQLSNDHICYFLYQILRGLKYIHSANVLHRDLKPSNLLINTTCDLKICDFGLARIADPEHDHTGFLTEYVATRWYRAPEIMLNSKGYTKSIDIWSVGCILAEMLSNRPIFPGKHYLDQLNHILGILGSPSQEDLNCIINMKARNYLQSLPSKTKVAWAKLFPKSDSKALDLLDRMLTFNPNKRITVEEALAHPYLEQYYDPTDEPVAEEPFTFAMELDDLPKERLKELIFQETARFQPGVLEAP
Experiment [3] addresses Cyclin-dependent kinase 2 (Homo sapiens) (UniProt P24941). The experiment in a line: Inhibition of CDK2 (unknown origin) assessed as enzyme remaining activity at 5 uM relative to control.
In experiment [4] the target is Glycogen synthase kinase-3 alpha (Homo sapiens) (UniProt P49840). The experiment is described as follows: Inhibition of GSK3alpha (unknown origin) assessed as enzyme remaining activity at 5 uM relative to control.
Chain of Glycogen synthase kinase-3 alpha (Homo sapiens) (P49840 2-483 limits assumed): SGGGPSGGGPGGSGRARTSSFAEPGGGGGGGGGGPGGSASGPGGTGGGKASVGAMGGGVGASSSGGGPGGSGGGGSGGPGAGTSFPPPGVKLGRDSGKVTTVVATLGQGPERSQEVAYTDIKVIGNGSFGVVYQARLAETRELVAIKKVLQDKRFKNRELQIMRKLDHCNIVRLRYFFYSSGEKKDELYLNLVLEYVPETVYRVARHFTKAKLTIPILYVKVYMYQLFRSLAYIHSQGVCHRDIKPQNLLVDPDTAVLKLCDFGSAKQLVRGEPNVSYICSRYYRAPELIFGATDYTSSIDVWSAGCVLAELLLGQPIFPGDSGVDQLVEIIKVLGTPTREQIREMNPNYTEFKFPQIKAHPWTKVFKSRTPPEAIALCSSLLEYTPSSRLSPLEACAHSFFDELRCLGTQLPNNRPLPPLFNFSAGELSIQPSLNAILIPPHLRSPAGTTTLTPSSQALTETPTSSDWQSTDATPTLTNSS
Experiment [5] addresses Mitogen-activated protein kinase 1 (Homo sapiens) (UniProt P28482). The experiment in a line: Inhibition of ERK2 (unknown origin) assessed as enzyme remaining activity at 5 uM relative to control.
Experiment [6] has as its target RAC-alpha serine/threonine-protein kinase (Homo sapiens) (UniProt P31749). The experiment is described as follows: Inhibition of PKBalpha (unknown origin) assessed as enzyme remaining activity at 5 uM relative to control.
Experiment [7] is filed under the species Homo sapiens. The experiment is described as follows: Inhibition of PKA (unknown origin) assessed as enzyme remaining activity at 5 uM relative to control.
Experiment [8] deals with Glycogen synthase kinase-3 beta (Homo sapiens, UniProt P49841). The experiment in a line: Inhibition of recombinant human GSK-3beta using phosphorylated polypeptide as substrate incubated for 30 mins in presence of ATP by kinase-glo luminescence assay. Put shortly:
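Buffer is 50 mM HEPES pH 7.5, 1 mM EDTA, 1 mM EGTA, 15 mM magnesium acetate. Runs 30 min at 30 °C; luminescence read 10 min after reagent. Inhibition is relative to no-inhibitor maximal activity.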

For experiment [9], the target named is Protein kinase C alpha type (Homo sapiens) (UniProt P17252). The experiment is described as follows: Inhibition of PKCalpha (unknown origin) assessed as enzyme remaining activity at 5 uM relative to control.
Experiment [10] has as its system SH-SY5Y. The experiment in a line: Neuroprotective activity against OA-induced neuronal injury in human SH-SY5Y cells assessed as reduction in cell death at 0.1 to 10 uM pre-incubated for 1 hrs followed by OA addition measured after 24 hrs by MTT assay. The class given is functional, cell-based. Conditions: dose 0.1-10 µM. Put shortly: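 SH-SY5Y cells (DMEM, 10% FBS, 1% pen/strep, 37 °C, 5% CO2) seeded at 60,000/well and grown 48 h. Compound (0.1, 0.5, 1, 5, 10 μM) added 1 h before okadaic acid at 30 nM, then 24 h. Viability by MTT (0.5 mg/mL, ≥4 h), formazan in DMSO, A595, as % control. Mean ± SEM, three independent experiments.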

In experiment [11] the target is Cyclin-dependent kinase 5 (Homo sapiens) (UniProt Q00535). The experiment in a line: Inhibition of CDK5 (unknown origin) assessed as enzyme remaining activity at 5 uM relative to control.
Chain of Cyclin-dependent kinase 5 (Homo sapiens) (Q00535 whole entry, looked up): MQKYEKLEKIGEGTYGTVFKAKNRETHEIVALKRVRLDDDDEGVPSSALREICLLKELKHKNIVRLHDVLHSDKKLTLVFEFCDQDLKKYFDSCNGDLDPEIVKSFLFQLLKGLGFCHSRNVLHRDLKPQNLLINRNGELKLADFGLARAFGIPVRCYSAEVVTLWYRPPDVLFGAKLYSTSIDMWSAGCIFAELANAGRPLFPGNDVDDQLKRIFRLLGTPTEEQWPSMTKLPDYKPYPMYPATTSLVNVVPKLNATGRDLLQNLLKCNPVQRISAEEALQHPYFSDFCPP
Experiment [12] concerns the target Cyclin-dependent kinase 9 (Homo sapiens) (UniProt P50750). The experiment is described as follows: Inhibition of CDK9 (unknown origin) assessed as enzyme remaining activity at 5 uM relative to control.

Chain of Cyclin-dependent kinase 9 (Homo sapiens) (P50750 whole entry): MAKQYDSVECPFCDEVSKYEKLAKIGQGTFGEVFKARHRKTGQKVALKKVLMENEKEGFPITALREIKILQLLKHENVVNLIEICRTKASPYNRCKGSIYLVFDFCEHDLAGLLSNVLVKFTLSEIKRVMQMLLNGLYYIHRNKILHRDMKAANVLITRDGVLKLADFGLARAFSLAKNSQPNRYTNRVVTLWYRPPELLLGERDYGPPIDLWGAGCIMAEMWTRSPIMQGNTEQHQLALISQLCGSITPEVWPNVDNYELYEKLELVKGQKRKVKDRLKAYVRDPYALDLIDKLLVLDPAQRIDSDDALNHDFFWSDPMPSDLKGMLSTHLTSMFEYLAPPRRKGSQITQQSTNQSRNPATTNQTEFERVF
Chain of RAC-alpha serine/threonine-protein kinase (Homo sapiens) (P31749 whole entry): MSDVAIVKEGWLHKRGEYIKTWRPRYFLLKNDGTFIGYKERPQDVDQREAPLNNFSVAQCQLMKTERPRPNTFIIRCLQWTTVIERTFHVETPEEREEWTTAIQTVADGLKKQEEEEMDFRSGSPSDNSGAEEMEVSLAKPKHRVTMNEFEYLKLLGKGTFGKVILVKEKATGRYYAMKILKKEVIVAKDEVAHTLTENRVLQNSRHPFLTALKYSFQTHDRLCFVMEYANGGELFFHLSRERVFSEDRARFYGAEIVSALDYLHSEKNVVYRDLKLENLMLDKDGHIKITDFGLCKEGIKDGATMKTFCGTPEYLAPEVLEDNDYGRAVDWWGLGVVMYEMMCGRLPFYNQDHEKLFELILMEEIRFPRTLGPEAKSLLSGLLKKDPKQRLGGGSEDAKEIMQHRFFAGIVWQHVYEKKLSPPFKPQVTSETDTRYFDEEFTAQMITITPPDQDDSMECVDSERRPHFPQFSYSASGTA
Chain of Mitogen-activated protein kinase 1 (Homo sapiens) (P28482 whole entry): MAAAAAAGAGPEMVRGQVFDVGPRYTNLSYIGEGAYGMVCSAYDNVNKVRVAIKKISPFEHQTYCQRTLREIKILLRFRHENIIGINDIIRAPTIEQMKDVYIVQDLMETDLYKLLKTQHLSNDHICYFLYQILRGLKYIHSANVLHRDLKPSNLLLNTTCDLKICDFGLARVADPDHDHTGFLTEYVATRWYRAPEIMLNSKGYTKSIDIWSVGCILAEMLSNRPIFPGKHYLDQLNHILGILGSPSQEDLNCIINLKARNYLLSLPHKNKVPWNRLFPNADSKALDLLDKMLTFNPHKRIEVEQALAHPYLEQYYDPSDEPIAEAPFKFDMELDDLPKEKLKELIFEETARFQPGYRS
Chain of Glycogen synthase kinase-3 beta (P49841 whole entry): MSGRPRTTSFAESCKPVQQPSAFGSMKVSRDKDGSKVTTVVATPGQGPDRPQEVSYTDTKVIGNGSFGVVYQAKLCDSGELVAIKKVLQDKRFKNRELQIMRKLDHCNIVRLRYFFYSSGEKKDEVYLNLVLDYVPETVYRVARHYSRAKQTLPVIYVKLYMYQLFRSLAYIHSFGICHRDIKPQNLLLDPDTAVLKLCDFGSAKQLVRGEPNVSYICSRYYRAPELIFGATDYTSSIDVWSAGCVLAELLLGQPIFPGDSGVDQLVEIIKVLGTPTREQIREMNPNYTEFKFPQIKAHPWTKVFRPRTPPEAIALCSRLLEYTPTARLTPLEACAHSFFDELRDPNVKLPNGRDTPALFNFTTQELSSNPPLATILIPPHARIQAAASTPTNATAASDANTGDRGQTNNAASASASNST

One may read the pIC50 as the IC50 on a negative log10 scale, so that one unit is a factor of ten. For the compound `COc1ccc(-c2ccnc(N[C@H]3CO[C@H]4[C@@H]3OC[C@@H]4NC(=O)Nc3ccc(C(C)=O)cc3)n2)cc1`, the Activity in experiment [1], in experiment [2], in experiment [3], in [4], in experiment [5] and in experiment [6] was greater than 50% in each case. The Activity in [7] is greater than 50%; in experiment [9], greater than 50%; in experiment [11], greater than 50%; in experiment [12] it was 33.8%. Besides, the pIC50 in experiment [8] was 6.39. Also, the outcome in [10] was Active.
